According to ChEMBL document CHEMBL1821649, “Synthesis, characterization of some benzazoles bearing pyridine moiety: search for novel anticancer agents” (2011):

Legend:
Format in all cases: functional
A498 = assay: Antitumor activity against human A498 cells after 48 hrs by SRB assay; settings: A498, 48 h
In short: (§1)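 NCI-60 human tumour cell panel run under the National Cancer Institute Drug Evaluation Branch protocol. Compounds passing a single-dose prescreen were retested on all lines at five 10-fold dilutions. Growth was expressed as percent growth of treated cells. Response parameters were GI50 (molar concentration giving 50% growth inhibition), TGI (total growth inhibition) and LC50 (median lethal concentration).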

SNB-19 = assay: Antitumor activity against human SNB19 cells after 48 hrs by SRB assay; settings: SNB-19, 48 h; in short: as §1
HT-29 = assay: Antitumor activity against human HT-29 cells after 48 hrs by SRB assay; settings: HT-29, 48 h; in short: as §1
NCI-H460 = assay: Antitumor activity against human NCI-H460 cells after 48 hrs by SRB assay; settings: NCI-H460, 48 h; in short: as §1
SK-MEL-28 = assay: Antitumor activity against human SK-MEL-28 cells after 48 hrs by SRB assay; settings: SK-MEL-28, 48 h; in short: as §1
UACC-257 = assay: Antitumor activity against human UACC257 cells after 48 hrs by SRB assay; settings: UACC-257, 48 h
In short: (§2)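 NCI-60 human cancer cell line panel run under the NCI Drug Evaluation Branch protocol. Compounds were first screened at a single dose. Those meeting preset inhibition thresholds were retested at five 10-fold dilutions. Output was percent growth of treated cells, given as % growth inhibition. GI50, TGI and LC50 values were derived from the five-dose data.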

MDA-MB-231 = assay: Antitumor activity against human MDA-MB-231 cells after 48 hrs by SRB assay; settings: MDA-MB-231, 48 h; in short: as §1
CCRF-CEM = assay: Antitumor activity against human CCRF-CEM cells after 48 hrs by SRB assay; in short: as §1
SF-295 = assay: Antitumor activity against human SF295 cells after 48 hrs by SRB assay; settings: SF-295, 48 h; in short: as §1
SNB-75 = assay: Antitumor activity against human SNB75 cells after 48 hrs by SRB assay; settings: SNB-75, 48 h; in short: as §1
MDA-MB-468 = assay: Antitumor activity against human MDA-MB-468 cells after 48 hrs by SRB assay; settings: MDA-MB-468, 48 h; in short: as §1
NCI-H226 = assay: Antitumor activity against human NCI-H226 cells after 48 hrs by SRB assay; settings: NCI-H226, 48 h; in short: as §1
MOLT-4 = assay: Antitumor activity against human MOLT4 cells after 48 hrs by SRB assay; settings: MOLT-4, 48 h; in short: as §1
RXF 393 = assay: Antitumor activity against human RXF393 cells after 48 hrs by SRB assay; settings: RXF 393, 48 h; in short: as §1
IGROV-1 = assay: Antitumor activity against human IGROV1 cells after 48 hrs by SRB assay; settings: IGROV-1, 48 h; in short: as §1
HOP-62 = assay: Antitumor activity against human HOP62 cells after 48 hrs by SRB assay; settings: HOP-62, 48 h; in short: as §1
OVCAR-5 = assay: Antitumor activity against human OVCAR5 cells after 48 hrs by SRB assay; settings: OVCAR-5, 48 h; in short: as §1
Malme-3M = assay: Antitumor activity against human MALME-3M cells after 48 hrs by SRB assay; in short: as §1
A549 = assay: Antitumor activity against human A549 cells after 48 hrs by SRB assay; settings: A549, 48 h; in short: as §1
LOX IMVI = assay: Antitumor activity against human LOXIMVI cells after 48 hrs by SRB assay; in short: as §1
COLO 205 = assay: Antitumor activity against human COLO205 cells after 48 hrs by SRB assay; settings: COLO 205, 48 h; in short: as §1
SR = assay: Antitumor activity against human SR cells after 48 hrs by SRB assay; in short: as §1
NCI-H322M = assay: Antitumor activity against human NCI-H322M cells after 48 hrs by SRB assay; in short: as §1
OVCAR-3 = assay: Antitumor activity against human OVCAR3 cells after 48 hrs by SRB assay; settings: OVCAR-3, 48 h; in short: as §1
SN12C = assay: Antitumor activity against human SN12C cells after 48 hrs by SRB assay; in short: as §1
UACC-62 = assay: Antitumor activity against human UACC62 cells after 48 hrs by SRB assay; settings: UACC-62, 48 h; in short: as §2
BT-549 = assay: Antitumor activity against human BT549 cells after 48 hrs by SRB assay; settings: BT-549, 48 h; in short: as §1
SF-539 = assay: Antitumor activity against human SF539 cells after 48 hrs by SRB assay; settings: SF-539, 48 h; in short: as §1
SK-OV-3 = assay: Antitumor activity against human SKOV3 cells after 48 hrs by SRB assay; settings: SK-OV-3, 48 h; in short: as §1
[1] = Antitumor activity against human […] cells after 48 hrs by SRB assay; in short: as §1
NCI/ADR-RES = assay: Antitumor activity against human NCI/ADR-RES cells after 48 hrs by SRB assay; in short: as §1
[2] = read-out: LC50 (the source's name)

Cc1cc2nc(-c3c(N)ncc(C#N)c3-c3ccc(Cl)cc3)[nH]c2cc1C
GI50 (A498): 11.8 µM
TGI (A498): 59.2 µM
CC50 (A498; [2]): > 100 µM
GI50 (SNB-19): 19.5 µM
LC50 (median lethal concentration) (SNB-19): > 100 µM
TGI (SNB-19): 75.6 µM
GI50 (HT-29): 6.06 µM
TGI (HT-29): > 100 µM
CC50 (HT-29; [2]): > 100 µM
GI50 (NCI-H460): 3.04 µM
LC50 (median lethal concentration) (NCI-H460): > 100 µM
TGI (NCI-H460): > 100 µM
GI50 (SK-MEL-28): 5.8 µM
LC50 (median lethal concentration) (SK-MEL-28): > 100 µM
TGI (SK-MEL-28): 40.2 µM
GI50 (UACC-257): 11.4 µM
LC50 (UACC-257): > 100 µM
TGI (UACC-257): 82.6 µM
GI50 (MDA-MB-231): 10.5 µM
TGI (MDA-MB-231): 44.2 µM
CC50 (MDA-MB-231; [2]): > 100 µM
GI50 (CCRF-CEM): 24.6 µM
LC50 (CCRF-CEM): > 100 µM
TGI (CCRF-CEM): > 100 µM
GI50 (SF-295): 10 µM
TGI (SF-295): 27.5 µM
CC50 (SF-295; [2]): 75.6 µM
GI50 (SNB-75): 12.9 µM
LC50 (SNB-75): 81.3 µM
TGI (SNB-75): 32.4 µM
GI50 (MDA-MB-468): 12.4 µM
TGI (MDA-MB-468): 51.5 µM
CC50 (MDA-MB-468; [2]): > 100 µM
GI50 (NCI-H226): 15 µM
TGI (NCI-H226): 46.3 µM
CC50 (NCI-H226; [2]): 100 µM
GI50 (MOLT-4): 100 µM
LC50 (MOLT-4): > 100 µM
TGI (MOLT-4): > 100 µM
GI50 (RXF 393): 3.18 µM
TGI (RXF 393): 13.7 µM
CC50 (RXF 393; [2]): 42.6 µM
GI50 (IGROV-1): 18.7 µM
LC50 (IGROV-1): > 100 µM
TGI (IGROV-1): > 100 µM
GI50 (HOP-62): 6.36 µM
TGI (HOP-62): 21.7 µM
CC50 (HOP-62; [2]): 55.9 µM
GI50 (OVCAR-5): 14.7 µM
TGI (OVCAR-5): > 100 µM
CC50 (OVCAR-5; [2]): > 100 µM
GI50 (Malme-3M): 14.5 µM
LC50 (Malme-3M): > 100 µM
TGI (Malme-3M): 78.8 µM
GI50 (A549): 4.17 µM
TGI (A549): 24.9 µM
CC50 (A549; [2]): > 100 µM
GI50 (LOX IMVI): 5.83 µM
TGI (LOX IMVI): 26 µM
CC50 (LOX IMVI; [2]): 80.7 µM
GI50 (COLO 205): 6.24 µM
LC50 (COLO 205): > 100 µM
TGI (COLO 205): 83.4 µM
GI50 (SR): 28.7 µM
LC50 (median lethal concentration) (SR): > 100 µM
TGI (SR): > 100 µM
GI50 (NCI-H322M): 27.7 µM
TGI (NCI-H322M): > 100 µM
CC50 (NCI-H322M; [2]): > 100 µM
GI50 (OVCAR-3): 13.9 µM
TGI (OVCAR-3): 76 µM
CC50 (OVCAR-3; [2]): > 100 µM
GI50 (SN12C): 31 µM
TGI (SN12C): > 100 µM
CC50 (SN12C; [2]): > 100 µM
GI50 (UACC-62): 11 µM
LC50 (UACC-62): > 100 µM
TGI (UACC-62): 53.2 µM
GI50 (BT-549): 37.6 µM
TGI (BT-549): > 100 µM
CC50 (BT-549; [2]): > 100 µM
GI50 (SF-539): 2.07 µM
TGI (SF-539): 5.78 µM
CC50 (SF-539; [2]): 27 µM
GI50 (SK-OV-3): 11.9 µM
LC50 (SK-OV-3): 65.1 µM
TGI (SK-OV-3): 27.9 µM
GI50 [1]: 19.8 µM
TGI [1]: 84.2 µM
CC50 [1, 2]: > 100 µM
GI50 (NCI/ADR-RES): 15.7 µM
TGI (NCI/ADR-RES): > 100 µM
CC50 (NCI/ADR-RES; [2]): > 100 µM
